Key:
[1] = Inhibition of cPLA2-alpha in Sprague-Dawley rat whole blood assay in presence of A23187; type: tissue-based
How it was run: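 Heparinized blood from male Sprague-Dawley rats, taken by cardiac puncture. Preincubated 15 min at 37 °C with compound in DMSO, then stimulated 10 min at 37 °C with 5 µM A23187 (final). Stopped with 20 mM EDTA; plasma precipitated with cold methanol at −80 °C. TXB2 measured by immunoassay; IC50 values averaged from at least two independent runs.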

[2] = Inhibition of human cPLA2-alpha assessed as cleavage of 7-hydroxycoumarinyl-gamma-linolenate
How it was run: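 Substrate 90 µM GLU with 120 µM DTPC. Compounds in DMSO tested in duplicate. Fluorescence (ex 355/em 460 nm) read every 4 min for 84 min; inhibition from slope. IC50 averaged from at least two independent runs.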

[3] = Clearance in Sprague-Dawley rat at 2 mg/kg, iv; type: ADME, organism-based; parameters: dose 2 mg/kg, route intravenous; details: in vivo
How it was run: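 Male Sprague-Dawley rats, 200–300 g, n = 3, given a single 2 mg/kg tail-vein bolus in 50% PEG-400/50% DMSO. Blood drawn via jugular cannula over 24 h and plasma acidified with HCl. Plasma levels measured by LC/MS/MS after acetonitrile precipitation with internal standard; quantitation limit 5 ng/mL. Clearance from non-compartmental analysis.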

[4] = Oral bioavailability in Sprague-Dawley rat at 25 mg/kg administered through MC/TW formulation; type: ADME, organism-based; details: in vivo
How it was run: (§1)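 Overnight-fasted male Sprague-Dawley rats (n = 3) gavaged in MC/TW or Phosal vehicle; compound at 37.5 mg/mL, diluted with water, dosed at 4 mL/kg. Jugular blood taken over 24 h; plasma analysed by LC/MS/MS. F calculated as the dose-normalized oral/iv AUC ratio, iv reference 2 mg/kg.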

[5] = Clearance in Beagle dog at 2 mg/kg, iv; type: ADME, organism-based, Canis lupus familiaris; parameters: dose 2 mg/kg, route intravenous; details: in vivo
How it was run: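 Male Beagle dogs, 8.5–13.0 kg, n = 3, fasted overnight, given 2 mg/kg iv in 20% DMSO/80% PEG-200. Saphenous blood sampled over 24 h and plasma acidified to about pH 4. Analysed by LC/MS/MS with internal standard. Clearance by non-compartmental methods.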

[6] = Oral bioavailability in Beagle dog at 50 mg/kg administered through Phosal formulation; type: ADME, organism-based, Canis lupus familiaris; details: in vivo
How it was run: (§2)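 Fasted male Beagle dogs (n = 3) dosed orally in MC/TW or Phosal formulation, volume 4 or 6 mL/kg. Saphenous plasma collected over 24 h and measured by LC/MS/MS. F calculated as the dose-normalized oral/iv AUC ratio against 2 mg/kg iv.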

[7] = Oral bioavailability in Beagle dog at 50 mg/kg administered through MC/TW formulation; type: ADME, organism-based, Canis lupus familiaris; details: in vivo; how it was run: as §2
[8] = Oral bioavailability in Sprague-Dawley rat at 25 mg/kg administered through Phosal formulation; type: ADME, organism-based; details: in vivo; how it was run: as §1
[9] = Oral bioavailability in Sprague-Dawley rat at 10 mg/kg administered through Phosal formulation; type: ADME, organism-based; details: in vivo
[10] = Oral bioavailability in Sprague-Dawley rat at 5 mg/kg administered through MC/TW formulation; type: ADME, organism-based; details: in vivo; how it was run: as §1

| Compound | IC50 [1] [nM] | IC50 [2] [nM] | clearance [3] [mL/min/kg] | bioavailability [4] [%] | clearance [5] [mL/min/kg] | bioavailability [6] [%] | bioavailability [7] [%] | bioavailability [8] [%] | bioavailability [9] [%] | bioavailability [10] [%] |
| --- | --- | --- | --- | --- | --- | --- | --- | --- | --- | --- |
| Cc1cccc(C)c1S(=O)(=O)NCCc1c(CCCc2ccc(C(=O)O)cc2)c2cc(Cl)ccc2n1C(c1ccccc1)c1ccccc1 | 75 | 47 | 10.5 | 1.3 |  |  |  |  |  |  |
| O=C(O)c1ccc(CCCc2c(CCNS(=O)(=O)c3c(Cl)cccc3Cl)n(C(c3ccccc3)c3ccccc3)c3ccc(Cl)cc23)cc1 | 100 | 60 | 8.5 | 3.8 |  |  |  |  |  |  |
| O=C(O)c1ccc(OCCc2c(CCNS(=O)(=O)c3ccccc3Br)n(C(c3ccccc3)c3ccccc3)c3ccc(Cl)cc23)cc1 | 320 | 520 | 3.1 | < 0.2 |  |  |  |  |  |  |
| COc1ccccc1S(=O)(=O)NCCc1c(CCCc2ccc(C(=O)O)cc2)c2cc(Cl)ccc2n1C(c1ccccc1)c1ccccc1 | 200 | 100 | 10.7 | 7.8 |  |  |  |  |  |  |
| Cc1ccccc1S(=O)(=O)NCCc1c(CCOc2ccc(C(=O)O)cc2)c2cc(Cl)ccc2n1C(c1ccccc1)c1ccccc1 | 160 | 340 | 61 |  |  |  |  |  |  |  |
| O=C(O)c1ccc(CCCc2c(CCNS(=O)(=O)c3ccccc3Cl)n(C(c3ccccc3)c3ccccc3)c3ccc(Cl)cc23)cc1 | 200 | 100 | 9.4 | 13.7 |  |  |  |  |  |  |
| O=C(O)c1ccc(OCCc2c(CCNS(=O)(=O)Cc3ccccc3)n(C(c3ccccc3)c3ccccc3)c3ccc(Cl)cc23)cc1 | 120 | 110 |  | 3.9 |  |  |  |  |  |  |
| O=C(O)c1ccc(OCCc2c(CCNS(=O)(=O)c3c(F)cccc3C(F)(F)F)n(C(c3ccccc3)c3ccccc3)c3ccc(Cl)cc23)cc1 | 150 | 180 | 15.3 | 3 |  |  |  |  |  |  |
| Cc1cccc(C)c1S(=O)(=O)NCCc1c(CCOc2ccc(C(=O)O)cc2)c2cc(Cl)ccc2n1C(c1ccccc1)c1ccccc1 | 95 | 100 | 6.1 | 6 |  |  |  |  |  |  |
| O=C(O)c1ccc(CCCc2c(CCNS(=O)(=O)c3ccccc3OC(F)(F)F)n(C(c3ccccc3)c3ccccc3)c3ccc(Cl)cc23)cc1 | 200 | 100 | 5.2 | 4.6 |  |  |  |  |  |  |
| O=C(O)c1ccc(CCCc2c(CCNS(=O)(=O)c3cccc(-c4ccccc4)c3)n(C(c3ccccc3)c3ccccc3)c3ccc(Cl)cc23)cc1 | 220 | 180 |  |  |  |  |  |  |  |  |
| O=C(O)c1ccc(CCCc2c(CCNS(=O)(=O)c3ccccc3F)n(C(c3ccccc3)c3ccccc3)c3ccc(Cl)cc23)cc1 | 220 | 190 | 8.8 | 4 |  |  |  |  |  |  |
| Cc1cccc(C)c1CS(=O)(=O)NCCc1c(CCCc2ccc(C(=O)O)cc2)c2cc(Cl)ccc2n1C(c1ccccc1)c1ccccc1 | 30 | 14 | 4 | 1 | 0.6 | 1.5 | 0.08 | 3.5 |  |  |
| O=C(O)c1ccc(OCCc2c(CCNS(=O)(=O)c3cccc(-c4ccccc4)c3)n(C(c3ccccc3)c3ccccc3)c3ccc(Cl)cc23)cc1 | 600 | 570 |  |  |  |  |  |  |  |  |
| O=C(O)c1ccc(OCCc2c(CCNS(=O)(=O)c3ccccc3OC(F)(F)F)n(C(c3ccccc3)c3ccccc3)c3ccc(Cl)cc23)cc1 | 360 | 350 | 12.4 | 15.4 |  |  |  |  |  |  |
| O=C(O)c1ccc(OCCc2c(CCNS(=O)(=O)c3c(Cl)cccc3Cl)n(C(c3ccccc3)c3ccccc3)c3ccc(Cl)cc23)cc1 | 210 | 260 | 16.3 | 2.9 |  |  |  |  |  |  |
| Cc1ccccc1S(=O)(=O)NCCc1c(CCCc2ccc(C(=O)O)cc2)c2cc(Cl)ccc2n1C(c1ccccc1)c1ccccc1 | 95 | 90 | 10.3 | 8.6 |  |  |  |  |  |  |
| O=C(O)c1ccc(OCCc2c(CCNS(=O)(=O)Cc3ccc(Cl)c(Cl)c3)n(C(c3ccccc3)c3ccccc3)c3ccc(Cl)cc23)cc1 [ECOPLADIB] | 160 |  |  | 6 |  |  |  |  |  |  |
| O=C(O)c1ccc(CCCc2c(CCNS(=O)(=O)c3ccccc3Br)n(C(c3ccccc3)c3ccccc3)c3ccc(Cl)cc23)cc1 | 120 | 100 | 6.5 | 1.9 |  |  |  |  |  |  |
| O=C(O)c1ccc(CCCc2c(CCNS(=O)(=O)Cc3ccccc3)n(C(c3ccccc3)c3ccccc3)c3ccc(Cl)cc23)cc1 | 80 | 40 | 13 |  |  |  |  |  | 7.2 | 3.8 |
| O=C(O)c1ccc(OCCc2c(CCNS(=O)(=O)c3ccccc3-c3ccccc3)n(C(c3ccccc3)c3ccccc3)c3ccc(Cl)cc23)cc1 | 150 | 110 | 4.5 | < 0.1 |  |  |  |  |  |  |
| O=C(O)c1ccc(OCCc2c(CCNS(=O)(=O)c3ccccc3F)n(C(c3ccccc3)c3ccccc3)c3ccc(Cl)cc23)cc1 | 150 | 600 | 28 | 6 |  |  |  |  |  |  |
| O=C(O)c1ccc(OCCc2c(CCNS(=O)(=O)c3ccccc3)n(C(c3ccccc3)c3ccccc3)c3ccc(Cl)cc23)cc1 | 1000 | 3000 | 73 |  |  |  |  |  |  |  |
| O=C(O)c1ccc(CCCc2c(CCNS(=O)(=O)c3ccccc3-c3ccccc3)n(C(c3ccccc3)c3ccccc3)c3ccc(Cl)cc23)cc1 | 60 | 40 | 2.3 | 0.4 |  |  |  |  |  |  |
| O=C(O)c1ccc(OCCc2c(CCNS(=O)(=O)c3ccccc3Cl)n(C(c3ccccc3)c3ccccc3)c3ccc(Cl)cc23)cc1 | 550 | 400 | 31 | 39 |  |  |  |  |  |  |
| COc1ccccc1S(=O)(=O)NCCc1c(CCOc2ccc(C(=O)O)cc2)c2cc(Cl)ccc2n1C(c1ccccc1)c1ccccc1 | 60 | 180 | 18.6 | < 0.1 |  |  |  |  |  |  |
| O=C(O)c1ccc(CCCc2c(CCNS(=O)(=O)Cc3ccc(Cl)c(Cl)c3)n(C(c3ccccc3)c3ccccc3)c3ccc(Cl)cc23)cc1 [EFIPLADIB] | 70 | 40 |  | 1 |  |  |  | 6 |  |  |

— ChEMBL document CHEMBL1141604, “Benzenesulfonamide indole inhibitors of cytosolic phospholipase A2alpha: optimization of in vitro potency and rat pharmacokinetics for oral efficacy” (Bioorg Med Chem, 2008)
